# How the values were obtained:
# [1] = test system: Human immunodeficiency virus 1; test: Antiviral activity against HIV1 098 isolate infected in human PBMCs by reverse transcriptase assay; format: functional, organism-based
# How it was run: (§1)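 CD8-depleted activated PBMC targets infected at high MOI by spinoculation; infected cells incubated with uninfected targets at 2 × 10⁵ cells per well with serially diluted peptide for 9 days. Fresh compound added and samples taken every 2–3 days. Replication read by reverse transcriptase assay; IC50 from reduction in RT signal relative to infected untreated wells.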
# [2] = Half life in cynomolgus monkey at 1 to 2 mg/kg, iv; format: ADME, organism-based, Macaca fascicularis; set-up: dose 1-2 mg/kg, route intravenous; conditions: in vivo
# How it was run: (§2)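 Male cynomolgus monkeys received a single i.v. dose of about 1–2 mg/kg in isotonic phosphate-mannitol vehicle, given as cassettes (typically n ≤ 8). Plasma was protein-precipitated with 0.5% formic acid in acetonitrile and peptide measured by reversed-phase HPLC. Parameters were fitted with mono- or biexponential models.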
# [3] = test system: Human immunodeficiency virus 1; test: Antiviral activity against HIV1 098-T20 isolate infected in human PBMCs by reverse transcriptase assay; format: functional, organism-based; how it was run: as §1
# [4] = test system: Human immunodeficiency virus 1; test: Antiviral activity against HIV1 098-T1249 isolate infected in human PBMCs by reverse transcriptase assay; format: functional, organism-based; how it was run: as §1
# [5] = Clearance in cynomolgus monkey at 1 to 2 mg/kg, iv; format: ADME, organism-based, Macaca fascicularis; set-up: dose 1-2 mg/kg, route intravenous; conditions: in vivo; how it was run: as §2
# [6] = test system: Human immunodeficiency virus 1; test: Binding affinity to HIV1 gp41 heptad repeat 1 region assessed as thermal stability of HR1/HR2 peptide bundle complex at 1 uM in presence of 8M urea
# [7] = test system: Human immunodeficiency virus 1; test: Antiviral activity against HIV1 3B infected in human PBMCs by reverse transcriptase assay; format: functional, organism-based; conditions: Human immunodeficiency virus 1, 3B; how it was run: as §1
# [8] = test system: Human immunodeficiency virus 1; test: Antiviral activity against HIV1 098-T651 isolate infected in human PBMCs by reverse transcriptase assay; format: functional, organism-based; how it was run: as §1
Compound,IC50 [1] [µg/mL],half-life [2] [h],IC50 [3] [µg/mL],IC50 [4] [µg/mL],clearance [5] [mL/min/kg],Tm [6] [°C],IC50 [7] [µg/mL],IC50 [8] [µg/mL]
CC[C@H](C)[C@H](NC(=O)[C@H](CCC(N)=O)NC(=O)[C@H](C)NC(=O)[C@H](CCC(N)=O)NC(=O)[C@H](CCC(=O)O)NC(=O)[C@H](CC(C)C)NC(=O)[C@H](CC(C)C)NC(=O)[C@H](C)NC(=O)[C@@H](NC(=O)[C@@H](NC(=O)[C@H](CCCCN)NC(=O)[C@H](CCC(N)=O)NC(=O)[C@H](CCC(=O)O)NC(=O)[C@H](Cc1c[nH]c2ccccc12)NC(=O)[C@H](CCC(=O)O)NC(=O)[C@H](CCC(N)=O)NC(=O)[C@@H](N)Cc1c[nH]c2ccccc12)[C@@H](C)CC)[C@@H](C)O)C(=O)N[C@@H](CCC(N)=O)C(=O)N[C@@H](CCC(N)=O)C(=O)N[C@@H](CCC(=O)O)C(=O)N[C@@H](CCCCN)C(=O)N[C@@H](CC(N)=O)C(=O)N[C@@H](CCC(=O)O)C(=O)N[C@@H](Cc1ccc(O)cc1)C(=O)N[C@@H](CCC(=O)O)C(=O)N[C@@H](CC(C)C)C(=O)N[C@@H](CCC(N)=O)C(=O)N[C@@H](CCCCN)C(=O)N[C@@H](CC(C)C)C(=O)N[C@@H](CC(=O)O)C(=O)N[C@@H](CCCCN)C(=O)N[C@@H](Cc1c[nH]c2ccccc12)C(=O)N[C@@H](C)C(=O)N[C@@H](CO)C(=O)N[C@@H](CC(C)C)C(=O)N[C@@H](Cc1c[nH]c2ccccc12)C(=O)N[C@@H](CCC(=O)O)C(=O)N[C@@H](Cc1c[nH]c2ccccc12)C(=O)N[C@@H](Cc1ccccc1)C(=O)O,0.013,5.9,0.022,0.363,0.167,59,0.003,8.14
CC[C@H](C)[C@H](NC(=O)[C@H](CC(C)C)NC(=O)[C@H](CO)NC(=O)[C@H](Cc1cnc[nH]1)NC(=O)[C@H](NC(=O)[C@H](CC(C)C)NC(=O)[C@H](CO)NC(=O)[C@@H](NC(=O)[C@H](Cc1ccc(O)cc1)NC(=O)[C@H](CC(N)=O)NC(=O)[C@H](CC(N)=O)NC(=O)[C@@H](NC(=O)[C@H](CCC(=O)O)NC(=O)[C@H](CCCNC(=N)N)NC(=O)[C@H](CC(=O)O)NC(=O)[C@H](Cc1c[nH]c2ccccc12)NC(=O)[C@H](CCC(=O)O)NC(=O)[C@H](CCSC)NC(=O)[C@H](Cc1c[nH]c2ccccc12)NC(=O)[C@@H](NC(=O)[C@@H](N)CCSC)[C@@H](C)O)[C@@H](C)CC)[C@@H](C)O)[C@@H](C)CC)C(=O)N[C@@H](CCC(=O)O)C(=O)N[C@@H](CCC(=O)O)C(=O)N[C@@H](CO)C(=O)N[C@@H](CCC(N)=O)C(=O)N[C@@H](CC(N)=O)C(=O)N[C@@H](CCC(N)=O)C(=O)N[C@@H](CCC(N)=O)C(=O)N[C@@H](CCC(=O)O)C(=O)N[C@@H](CCCCN)C(=O)N[C@@H](CC(N)=O)C(=O)N[C@@H](CCC(=O)O)C(=O)N[C@@H](CCC(N)=O)C(=O)N[C@@H](CCC(=O)O)C(=O)N[C@@H](CC(C)C)C(=O)N[C@@H](CC(C)C)C(=O)O,0.033,0.3,0.06,0.151,7.2,68,0.008,7.6
CC[C@H](C)[C@H](NC(=O)[C@H](CC(C)C)NC(=O)[C@H](CO)NC(=O)[C@H](Cc1cnc[nH]1)NC(=O)[C@@H](NC(=O)[C@H](CC(C)C)NC(=O)[C@H](CO)NC(=O)[C@@H](NC(=O)[C@H](Cc1ccc(O)cc1)NC(=O)[C@H](CC(N)=O)NC(=O)[C@H](CC(N)=O)NC(=O)[C@@H](NC(=O)[C@H](CCC(=O)O)NC(=O)[C@H](CCCNC(=N)N)NC(=O)[C@H](CC(=O)O)NC(=O)[C@H](Cc1c[nH]c2ccccc12)NC(=O)[C@H](CCC(=O)O)NC(=O)[C@H](CCSC)NC(=O)[C@H](Cc1c[nH]c2ccccc12)NC(=O)[C@@H](NC(=O)[C@@H](N)CCSC)[C@@H](C)O)[C@@H](C)CC)[C@@H](C)O)[C@@H](C)CC)C(=O)N[C@@H](CCC(=O)O)C(=O)N[C@@H](CCC(=O)O)C(=O)N[C@@H](CO)C(=O)N[C@@H](CCC(N)=O)C(=O)N[C@@H](CC(N)=O)C(=O)N[C@@H](CCC(N)=O)C(=O)N[C@@H](CCC(N)=O)C(=O)N[C@@H](CCC(=O)O)C(=O)N[C@@H](CCCCN)C(=O)N[C@@H](CC(N)=O)C(=O)N[C@@H](CCC(=O)O)C(=O)N[C@@H](CCC(N)=O)C(=O)N[C@@H](CCC(=O)O)C(=O)N[C@@H](CC(C)C)C(=O)N[C@@H](CC(C)C)C(=O)N[C@@H](CCC(=O)O)C(=O)N[C@@H](CC(C)C)C(=O)O,0.032,1.2,0.039,0.137,6.2,74,0.008,4.97
CC[C@H](C)[C@H](NC(=O)[C@H](C)NC(=O)[C@H](CCCNC(=N)N)NC(=O)[C@H](CC(=O)O)NC(=O)[C@H](Cc1c[nH]c2ccccc12)NC(=O)[C@H](C)NC(=O)[C@H](CCC(=O)O)NC(=O)[C@H](Cc1c[nH]c2ccccc12)NC(=O)[C@@H](NC(=O)[C@@H](N)[C@@H](C)O)[C@@H](C)O)C(=O)N[C@@H](C)C(=O)N[C@@H](CCC(=O)O)C(=O)N[C@@H](Cc1ccc(O)cc1)C(=O)N[C@@H](C)C(=O)N[C@@H](C)C(=O)N[C@@H](CCCNC(=N)N)C(=O)N[C@H](C(=O)N[C@@H](CCC(=O)O)C(=O)N[C@@H](C)C(=O)N[C@@H](CC(C)C)C(=O)N[C@H](C(=O)N[C@@H](CCCNC(=N)N)C(=O)N[C@@H](C)C(=O)N[C@@H](C)C(=O)N[C@@H](CCC(N)=O)C(=O)N[C@@H](CCC(=O)O)C(=O)N[C@@H](CCC(N)=O)C(=O)N[C@@H](CCC(N)=O)C(=O)N[C@@H](CCC(=O)O)C(=O)N[C@@H](CCCCN)C(=O)N[C@@H](CC(N)=O)C(=O)N[C@@H](CCC(=O)O)C(=O)N[C@@H](C)C(=O)N[C@@H](C)C(=O)N[C@@H](CC(C)C)C(=O)N[C@@H](CCCNC(=N)N)C(=O)N[C@@H](CCC(=O)O)C(=O)N[C@@H](CC(C)C)C(=O)O)[C@@H](C)CC)[C@@H](C)CC,0.018,16.3,0.025,0.015,0.717,86,0.007,0.021
H-TTWEAWDRAIAEYAARIEALIRAAQELQEKLEAALREL-OH,0.6,30.8,0.416,0.555,0.0333,92,0.172,0.987
H-TTWEAWDRAIAEYAARIEALIRAAQELQEKNEAALREL-OH,0.021,7.6,0.035,0.03,0.433,89,0.007,0.02
H-TTWEAWDRAIAEYAARIEALIRAAQEQQEKNEAILREL-OH,0.021,3.4,0.034,0.024,1.1,,0.007,0.039
H-TTWEAWDRAIAEYAARIEALIRALQELQEKLEAILREL-OH,> 20,35.4,> 20,> 20,0.05,,3.16,> 20
H-TTWEAWDRAIAEYAARIEALIRALQEQQEKNEAALREL-OH,0.035,15.2,0.028,0.035,0.167,,0.011,0.05
H-TTWEEWDREINEYTSRIESLIRESQEQQEKNEQELREL-OH,0.021,,0.056,0.037,,80,0.012,0.167

# More lines, now with the values ahead:
IC50 [1] [µg/mL],half-life [2] [h],IC50 [3] [µg/mL],IC50 [4] [µg/mL],clearance [5] [mL/min/kg],Tm [6] [°C],IC50 [7] [µg/mL],IC50 [8] [µg/mL],Compound
,,,,,84,,,CC[C@H](C)[C@H](NC(=O)[C@H](C)NC(=O)[C@H](CCCNC(=N)N)NC(=O)[C@H](CC(=O)O)NC(=O)[C@H](Cc1c[nH]c2ccccc12)NC(=O)[C@H](C)NC(=O)[C@H](CCC(=O)O)NC(=O)[C@H](Cc1c[nH]c2ccccc12)NC(=O)[C@@H](NC(=O)[C@@H](N)[C@@H](C)O)[C@@H](C)O)C(=O)N[C@@H](C)C(=O)N[C@@H](CCC(=O)O)C(=O)N[C@@H](Cc1ccc(O)cc1)C(=O)N[C@@H](C)C(=O)N[C@@H](C)C(=O)N[C@@H](CCCNC(=N)N)C(=O)N[C@H](C(=O)N[C@@H](CCC(=O)O)C(=O)N[C@@H](C)C(=O)N[C@@H](CC(C)C)C(=O)N[C@H](C(=O)N[C@@H](CCCNC(=N)N)C(=O)N[C@@H](C)C(=O)N[C@@H](CC(C)C)C(=O)N[C@@H](CCC(N)=O)C(=O)N[C@@H](CCC(=O)O)C(=O)N[C@@H](CC(C)C)C(=O)N[C@@H](CCC(N)=O)C(=O)N[C@@H](CCC(=O)O)C(=O)N[C@@H](CCCCN)C(=O)N[C@@H](CC(N)=O)C(=O)N[C@@H](CCC(N)=O)C(=O)N[C@@H](C)C(=O)N[C@H](C(=O)N[C@@H](CC(C)C)C(=O)N[C@@H](CCCNC(=N)N)C(=O)N[C@@H](CCC(=O)O)C(=O)N[C@@H](CC(C)C)C(=O)O)[C@@H](C)CC)[C@@H](C)CC)[C@@H](C)CC
0.026,5.1,0.033,0.014,0.533,,0.007,0.021,H-MTWEAWDRAIAEYAARIEALIRAAQEQQEKNEAALREL-OH
0.079,,0.079,0.12,,,0.061,0.25,H-MTWMAWDRAIANYAALIHALIEAAQNQQEKNEAALLEL-OH
0.045,17.9,0.028,0.025,0.15,86,0.012,0.044,H-TTWEAWDRAIAEYAARIEALIRAAQEQQEKLEAALREL-OH
0.118,9.6,0.154,0.192,0.15,,0.065,> 20,H-TTWEAWDRAIAEYAARIEALIRALQELQEKNEAILREL-OH

# From ChEMBL document CHEMBL1147044, “Design of helical, oligomeric HIV-1 fusion inhibitor peptides with potent activity against enfuvirtide-resistant virus” (Proc Natl Acad Sci U S A, 2007)
